ChEMBL document CHEMBL5344432, “Identification of a Dual Autophagy and REV-ERB Inhibitor with in Vivo Anticancer Efficacy” (J Med Chem, 2024)
≈ marks a conversion by molar mass, not a printed value.

Legend:
[1] = Metabolic stability in mouse liver microsomes assessed as half life preincubated for 15 mins followed by NADPH addition and measured after 1 to 2 hrs by LC-MS/MS analysis; assay type: ADME, Microsome; conditions: time 75-135 min; for half-life: liver microsomes; for t1/2: microsomes
Outline: (§1)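 Microsomal stability assessed in mouse, human, rat or dog liver microsomes with NADPH cofactor. Half-life and percent parent remaining at 60 and 120 min reported. Mean of at least two independent experiments, each in two technical replicates.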

BT-474 = test: Cytotoxicity against human BT-474 cells; assay type: functional
Outline: (§2)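 BT-474 breast cancer cells and nontumorigenic HMECs treated 48 h with concentrations up to 30 μM. CC50 derived from concentration–response viability plots. Values >30 μM assigned when viability fell by less than 50% of vehicle at 30 μM. Mean ± SEM, n ≥ 3.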

[2] = (§3) Cytotoxicity against HMECs; assay type: toxicity, cell-based, HMEC; conditions: human, HMEC cells; outline: as §2
[3] = Aqueous kinetic solubility of the compound in PBS at pH 7.4 at 250 uM incubated for 24 hrs by UPLC/MS analysis; assay type: physicochemical; conditions: read-out: Kinetic_solubility
Outline: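 Kinetic solubility measured in phosphate-buffered saline, pH 7.4. Mean of at least two independent experiments, each run in two technical replicates.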

[4] = Metabolic stability in mouse liver microsomes assessed as parent compound remaining preincubated for 15 mins followed by NADPH addition and measured after 1 hr by LC-MS/MS analysis; assay type: ADME, Microsome; conditions: time 75 min, read-out: Stability; outline: as §1
[5] = Metabolic stability in human liver microsomes assessed as percent compound remaining preincubated for 15 mins followed by UDPGA addition and measured after 2 hrs by LC-MS/MS analysis
[6] = Metabolic stability in human liver microsomes assessed as half life preincubated for 15 mins followed by NADPH addition and measured after 1 to 2 hrs by LC-MS/MS analysis; assay type: ADME, Microsome; conditions: time 75-135 min; for half-life: liver microsomes; outline: as §1
[7] = Metabolic stability in mouse liver microsomes assessed as half life preincubated for 15 mins followed by UDPGA addition and measured after 2 hrs by LC-MS/MS analysis; assay type: ADME, Microsome; conditions: time 135 min
Outline: (§4)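 Mouse and human liver microsomes incubated with UDPGA cofactor. Half-life and percent parent remaining at 120 min reported. Mean of at least two independent experiments, each in two technical replicates.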

[8] = Metabolic stability in mouse liver microsomes assessed as half-life preincubated for 15 mins followed by UDPGA addition and measured after 2 hrs by LC-MS/MS analysis
HMEC = test: as §3; assay type: toxicity, cell-based; conditions: human, hmec; outline: as §2
[9] = Metabolic stability in human liver microsomes assessed as parent compound remaining preincubated for 15 mins followed by NADPH addition and measured after 2 hrs by LC-MS/MS analysis; assay type: ADME, Microsome; conditions: time 135 min, read-out: Stability; outline: as §1
[10] = Metabolic stability in human liver microsomes assessed as parent compound remaining preincubated for 15 mins followed by UDPGA addition and measured after 2 hrs by LC-MS/MS analysis; assay type: ADME, Microsome; conditions: time 135 min, read-out: Stability; outline: as §4
[11] = Metabolic stability in human liver microsomes assessed as parent compound remaining preincubated for 15 mins followed by NADPH addition and measured after 1 hr by LC-MS/MS analysis; assay type: ADME, Microsome; conditions: time 75 min, read-out: Stability; outline: as §1
[12] = Metabolic stability in mouse liver microsomes assessed as parent compound remaining preincubated for 15 mins followed by NADPH addition and measured after 2 hrs by LC-MS/MS analysis; assay type: ADME, Microsome; conditions: time 135 min, read-out: Stability; outline: as §1

SMILES	half-life [1]	CC50 (BT-474)	CC50 [2]	solubility kinetic at 24 h, 250 µM [3]	remaining at 1 h [4]	percent compound remaining at 2 h [5]	half-life [6]	t1/2 [1]	half-life [7]	t1/2 at 2 h [8]	CC50 (HMEC)	remaining at 2 h [9]	remaining at 2 h [10]	remaining at 1 h [11]	remaining at 2 h [12]	t1/2 ([6]; microsomes)
CN1CC(Cc2cccc(CNC3(c4ccc(F)cc4)CCCC3)c2)C1	> 1 h	13.4 µM	> 30 µM	> 250 µM	63%											
CN1CCC(Cc2cc(CNC3(c4ccc(F)cc4)CCCC3)c(F)cc2F)CC1		3.11 µM		228 µM (≈ 95 µg/mL)	58%	95%	> 2 h	1.33 h	> 2 h	> 2 h	20.4 µM	52%	95%	76%	34%	
CN1CCC(Cc2cccc(CNC3(c4ccc(F)cc4F)CCCC3)c2)CC1	< 0.5 h	7.83 µM	> 30 µM	209 µM (≈ 83.3 µg/mL)	19%										5%	
CN1CCC(Cc2cc(CNC3(c4ccc(F)cc4)CCCC3)ccc2Cl)CC1		2.34 µM		216 µM (≈ 89.6 µg/mL)	51%			0.933 h			15.4 µM				29%	
CN1CCC(Cc2ccc(O)c(CNC3(c4ccc(F)cc4)CCCC3)c2)CC1		7.03 µM	> 30 µM	246 µM (≈ 97.6 µg/mL)		95%	> 2 h	1.37 h	> 2 h	> 2 h		54%	95%	74%		
CN1CCC(Cc2ccc(F)c(CNC3(c4ccc(F)cc4)CCCC3)c2)CC1		5.45 µM	> 30 µM	246 µM (≈ 98 µg/mL)	68%	95%	> 2 h	1.78 h	> 2 h	> 2 h		53%	95%	75%	46%	
CN1CCC(Cc2cccc(CNC3(c4ccc(F)cc4Cl)CCCC3)c2)CC1		4.25 µM		220 µM (≈ 91.3 µg/mL)				0.183 h			21 µM					
COc1cc(F)ccc1C1(NCc2ccc(F)c(CC3CCN(C)CC3)c2)CCCC1		6.88 µM	> 30 µM	> 250 µM	55%		> 2 h	1.15 h	> 2 h	> 2 h		58%	95%	75%	31%	
COc1cc(F)ccc1C1(NCc2cccc(CC3CCN(C)CC3)c2)CCCC1		6.99 µM	> 30 µM	247 µM (≈ 101 µg/mL)	64%			1.63 h	> 2 h	> 2 h		50%	> 95%	70%	42%	1.53 h
CN1CCC(Cc2cc(CNC3(c4ccc(F)cc4)CCCC3)ccc2F)CC1		5.89 µM	> 30 µM	> 250 µM	60%	95%	> 2 h	1.52 h	> 2 h	> 2 h		71%	95%	84%	39%	
CN1CC2(CC(Cc3cccc(CNC4(c5ccc(F)c(F)c5)CCCC4)c3)C2)C1		2.99 µM		226 µM (≈ 92.8 µg/mL)	56%		> 2 h	1.25 h			14.8 µM	65%		84%	32%	
